Results on 2 compounds are retold here after BindingDB's records for doi:10.1021/acsmedchemlett.9b00225 (University of Minnesota Twin Cities, 2019).

For orientation: Ki means a measure of affinity in units of concentration, obtained from inhibition or displacement.

Assay [1] has as its target Sigma non-opioid intracellular receptor 1 (Homo sapiens, UniProt Q99720). Briefly: Displacement of [3H]-Pentazocine from human recombinant sigma1 receptor expressed in HEKT cells after 90 mins by microbeta scintillation counting method. Background: In a radioligand displacement assay an active substance lowers the binding of a labelled ligand.
Assay [2] concerns the target 5-hydroxytryptamine receptor 2B (Homo sapiens, UniProt P41595). The assay is described as follows: Displacement of [3H]-LSD from human recombinant 5-HT2B receptor stably expressed in HEK cells after 90 mins by microbeta scintillation counting method. In short, it runs like this: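 Radioligand binding run by the NIMH Psychoactive Drug Screening Program. Otherwise Ki comes from sigmoidal curve fits of triplicate measurements in a single experiment, or is averaged over repeated experiments each run in triplicate.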

Chain of 5-hydroxytryptamine receptor 2B (P41595 whole entry): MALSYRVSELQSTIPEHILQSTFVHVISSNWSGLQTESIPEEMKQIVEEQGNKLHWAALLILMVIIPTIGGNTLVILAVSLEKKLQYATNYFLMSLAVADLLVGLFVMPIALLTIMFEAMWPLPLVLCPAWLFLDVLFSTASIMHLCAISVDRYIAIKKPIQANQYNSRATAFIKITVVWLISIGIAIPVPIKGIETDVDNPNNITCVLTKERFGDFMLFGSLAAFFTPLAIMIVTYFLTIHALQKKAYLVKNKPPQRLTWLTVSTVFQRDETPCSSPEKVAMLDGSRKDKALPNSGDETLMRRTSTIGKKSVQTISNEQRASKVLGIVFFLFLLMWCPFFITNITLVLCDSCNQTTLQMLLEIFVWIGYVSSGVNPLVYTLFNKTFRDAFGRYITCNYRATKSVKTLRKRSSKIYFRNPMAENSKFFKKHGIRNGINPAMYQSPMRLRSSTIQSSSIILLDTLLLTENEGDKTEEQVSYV
Chain of Sigma non-opioid intracellular receptor 1 (Q99720 whole entry): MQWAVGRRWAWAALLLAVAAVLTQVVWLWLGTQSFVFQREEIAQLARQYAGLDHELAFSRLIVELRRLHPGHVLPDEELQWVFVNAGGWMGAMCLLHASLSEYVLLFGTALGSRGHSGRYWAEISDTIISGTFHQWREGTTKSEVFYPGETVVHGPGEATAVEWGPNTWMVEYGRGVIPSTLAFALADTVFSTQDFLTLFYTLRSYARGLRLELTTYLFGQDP

As to `CC[C@H]1c2cc(-c3ccccc3)ccc2OC[C@@]1(C)N`, the Ki in assay [1] worked out at 12.6 nM.
For the compound `CC[C@H]1c2ccc3ccccc3c2OC[C@@]1(C)N`, in assay [2], the Ki was 2.51 nM.
